From ChEMBL document CHEMBL1123757, “Selective thromboxane synthetase inhibitors and antihypertensive agents. New derivatives of 4-hydrazino-5H-pyridazino[4,5-b]indole, 4-hydrazinopyridazino[4,5-a]indole, and related compounds” (J Med Chem, 1987)

How the values were obtained:
Rattus norvegicus [1] = experiment: Antihypertensive activity in spontaneously hypertensive rats (SHR) measured by percentage fall in arterial pressure (AP) at 25 mg/kg administered perorally at 3 h; assay type: functional, Artery; details: route oral
Summary of the method: (§1)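 Oral dosing at 2.5 mL/kg to unanesthetized male and female Okamoto-strain SHR (8 weeks old, 300–350 g, systolic pressure ≥190 mmHg, heart rate 400–650 beats/min), five per dose. Vehicle was normal saline or saline with 0.2% (carboxymethyl)cellulose and 1.0% Tween 80. AP measured on the tail by mechanical transduction at set times; expressed as percentage fall from control.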

Rattus norvegicus [2] = experiment: Antihypertensive activity in spontaneously hypertensive rats (SHR) measured by percentage fall in arterial pressure (AP) at 5 mg/kg administered intraperitoneally at 1 h; assay type: functional, Artery; details: route intraperitoneal
Summary of the method: (§2)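 Unanesthetized Okamoto-strain SHR, male and female, 8 weeks old, 300–350 g, systolic pressure ≥190 mmHg, heart rate 400–650 beats/min; five animals per dose. Given ip at 2.5 mL/kg, dissolved or suspended in normal saline or saline with 0.2% (carboxymethyl)cellulose and 1.0% Tween 80. Tail AP and CR recorded by mechanical transduction at set times; reported as percentage fall from control.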

Rattus norvegicus [3] = experiment: Antihypertensive activity in spontaneously hypertensive rats (SHR) measured by percentage fall in arterial pressure (AP) at 5 mg/kg administered intraperitoneally at 24 h; assay type: functional, Artery; details: route intraperitoneal; summary of the method: as §2
Rattus norvegicus [4] = experiment: Antihypertensive activity in spontaneously hypertensive rats (SHR) measured by percentage fall in arterial pressure (AP) at 5 mg/kg administered intraperitoneally at 5 h; assay type: functional, Artery; details: route intraperitoneal; summary of the method: as §2
Rattus norvegicus [5] = experiment: Antihypertensive activity in spontaneously hypertensive rats (SHR) measured by percentage fall in arterial pressure (AP) at 5 mg/kg administered perorally at 1 h; assay type: functional, Artery; details: route oral; summary of the method: as §1
Rattus norvegicus [6] = experiment: Antihypertensive activity in spontaneously hypertensive rats (SHR) measured by percentage fall in arterial pressure (AP) at 5 mg/kg administered perorally at 3 h; assay type: functional, Artery; details: route oral; summary of the method: as §1
Rattus norvegicus [7] = experiment: Antihypertensive activity in spontaneously hypertensive rats (SHR) measured by percentage fall in arterial pressure (AP) at 25 mg/kg administered intraperitoneally at 5 h; assay type: functional, Artery; details: route intraperitoneal; summary of the method: as §2
Rattus norvegicus [8] = experiment: Antihypertensive activity in spontaneously hypertensive rats (SHR) measured by percentage fall in arterial pressure (AP) at 25 mg/kg administered perorally at 1 h; assay type: functional, Artery; details: route oral; summary of the method: as §1
Rattus norvegicus [9] = experiment: Antihypertensive activity in spontaneously hypertensive rats (SHR) measured by percentage fall in cardiac rhythm (CR) at 1 mg/kg administered intraperitoneally at 24 h; assay type: functional, Heart; details: route intraperitoneal; summary of the method: as §2
Rattus norvegicus [10] = experiment: Antihypertensive activity in spontaneously hypertensive rats (SHR) measured by percentage fall in cardiac rhythm (CR) at 1 mg/kg administered intraperitoneally at 3 h; assay type: functional, Heart; details: route intraperitoneal; summary of the method: as §2
Rattus norvegicus [11] = experiment: Antihypertensive activity in spontaneously hypertensive rats (SHR) measured by percentage fall in cardiac rhythm (CR) at 1 mg/kg administered intraperitoneally at 5 h; assay type: functional, Heart; details: route intraperitoneal; summary of the method: as §2
Rattus norvegicus [12] = experiment: Antihypertensive activity in spontaneously hypertensive rats (SHR) measured by percentage fall in cardiac rhythm (CR) at 5 mg/kg administered perorally at 1 h; assay type: functional, Heart; details: route oral
Summary of the method: (§3)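 Conscious SHR (Okamoto strain), 8 weeks old, male and female, 300–350 g, systolic BP ≥190 mmHg, CR 400–650 beats/min. Given ip or po at 2.5 mL/kg in normal saline or saline with 0.2% (carboxymethyl)cellulose and 1.0% Tween 80. Tail AP and CR recorded by mechanical transduction at 1, 3, 5 and 24 h, five animals per dose. Effect expressed as % fall versus control.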

Rattus norvegicus [13] = experiment: Antihypertensive activity in spontaneously hypertensive rats (SHR) measured by percentage fall in arterial pressure (AP) at 1 mg/kg administered intraperitoneally at 1 h; assay type: functional, Artery; details: route intraperitoneal; summary of the method: as §2
Rattus norvegicus [14] = experiment: Antihypertensive activity in spontaneously hypertensive rats (SHR) measured by percentage fall in cardiac rhythm (CR) at 5 mg/kg administered intraperitoneally at 5 h; assay type: functional, Heart; details: route intraperitoneal; summary of the method: as §3
Homo sapiens [15] = species: Homo sapiens; experiment: In vitro inhibition of platelet aggregation induced by ADP-II (PRP incubated for 5 minutes at 37 degree C) at 10e-5 M; assay type: functional
Summary of the method: (§4)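 Human venous blood anticoagulated with 3.8% sodium citrate (1:9). PRP from centrifugation at 800 rpm for 10 min at room temperature. Count adjusted with PPP to […]. Compound in saline with 10% ethylene glycol is added to PRP and incubated at 37 °C before the agonist. Agonists: ADP 2×10^-5 M, AA 0.6 mM, PGH2 2.8 μM, adrenaline 0.6 μM. Born absorbance aggregometry; n = 5.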

Homo sapiens [16] = species: Homo sapiens; experiment: In vitro inhibition of platelet aggregation induced by ADP-II (PRP incubated for 60 minutes at 37 degree C) at 10e-5 M; assay type: functional; details: 1 h; summary of the method: as §4
Rattus norvegicus [17] = experiment: Percent fall in systolic blood pressure, directly measured on carotid (iv on the jugular vein) of spontaneously hypertensive rats at 1 mg/kg after 10 minutes; assay type: functional, Artery
Summary of the method: (§5)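 Anesthetized (sodium pentobarbital, 70 mg/kg) male and female Okamoto SHR, 8 weeks old, 300–350 g. Given iv into the jugular vein in normal saline. Arterial pressure and cardiac rhythm are recorded directly from the carotid by polygraph at set times after dosing. Each is expressed as percent change from the pre-dose control value.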

Rattus norvegicus [18] = experiment: Percent fall in systolic blood pressure, directly measured on carotid (iv on the jugular vein) of spontaneously hypertensive rats at 1 mg/kg after 15 minutes; assay type: functional, Artery; summary of the method: as §5
Rattus norvegicus [19] = experiment: Percent fall in systolic blood pressure, directly measured on carotid (iv on the jugular vein) of spontaneously hypertensive rats at 1 mg/kg after 30 minutes; assay type: functional, Artery; summary of the method: as §5
Rattus norvegicus [20] = experiment: Percent fall in systolic blood pressure, directly measured on carotid (iv on the jugular vein) of spontaneously hypertensive rats at 1 mg/kg after 5 minutes; assay type: functional, Artery; summary of the method: as §5
Rattus norvegicus [21] = experiment: Percent fall in systolic blood pressure, directly measured on carotid (iv on the jugular vein) of spontaneously hypertensive rats at 1 mg/kg after 60 minutes; assay type: functional, Artery; summary of the method: as §5
Rattus norvegicus [22] = experiment: Percent fall in systolic blood pressure, directly measured on carotid (iv on the jugular vein) of spontaneously hypertensive rats at 1 mg/kg after 75 minutes; assay type: functional, Artery; summary of the method: as §5
Rattus norvegicus [23] = experiment: Percent fall in systolic blood pressure, directly measured on carotid (iv on the jugular vein) of spontaneously hypertensive rats at 1 mg/kg after 90 minutes; assay type: functional, Artery; summary of the method: as §5
Rattus norvegicus [24] = experiment: Antihypertensive activity in spontaneously hypertensive rats (SHR) measured by percentage fall in cardiac rhythm (CR) at 1 mg/kg administered intraperitoneally at 1 h; assay type: functional, Heart; details: route intraperitoneal; summary of the method: as §2
Rattus norvegicus [25] = experiment: Antihypertensive activity in spontaneously hypertensive rats (SHR) measured by percentage fall in cardiac rhythm (CR) at 25 mg/kg administered intraperitoneally at 24 h; assay type: functional, Heart; details: route intraperitoneal; summary of the method: as §2
Rattus norvegicus [26] = experiment: Antihypertensive activity in spontaneously hypertensive rats (SHR) measured by percentage fall in cardiac rhythm (CR) at 25 mg/kg administered intraperitoneally at 3 h; assay type: functional, Heart; details: route intraperitoneal; summary of the method: as §2
Rattus norvegicus [27] = experiment: Antihypertensive activity in spontaneously hypertensive rats (SHR) measured by percentage fall in cardiac rhythm (CR) at 25 mg/kg administered intraperitoneally at 5 h; assay type: functional, Heart; details: route intraperitoneal; summary of the method: as §3
Rattus norvegicus [28] = experiment: Antihypertensive activity in spontaneously hypertensive rats (SHR) measured by percentage fall in cardiac rhythm (CR) at 25 mg/kg administered perorally at 1 h; assay type: functional, Heart; details: route oral; summary of the method: as §3
Rattus norvegicus [29] = experiment: Antihypertensive activity in spontaneously hypertensive rats (SHR) measured by percentage fall in arterial pressure (AP) at 1 mg/kg administered intraperitoneally at 3 h; assay type: functional, Artery; details: route intraperitoneal; summary of the method: as §2
Rattus norvegicus [30] = experiment: Antihypertensive activity in spontaneously hypertensive rats (SHR) measured by percentage fall in arterial pressure (AP) at 25 mg/kg administered intraperitoneally at 1 h; assay type: functional, Artery; details: route intraperitoneal; summary of the method: as §2
Rattus norvegicus [31] = experiment: Antihypertensive activity in spontaneously hypertensive rats (SHR) measured by percentage fall in arterial pressure (AP) at 25 mg/kg administered intraperitoneally at 24 h; assay type: functional, Artery; details: route intraperitoneal; summary of the method: as §2
Rattus norvegicus [32] = experiment: Antihypertensive activity in spontaneously hypertensive rats (SHR) measured by percentage fall in arterial pressure (AP) at 25 mg/kg administered intraperitoneally at 3 h; assay type: functional, Artery; details: route intraperitoneal; summary of the method: as §2
Rattus norvegicus [33] = experiment: Antihypertensive activity in spontaneously hypertensive rats (SHR) measured by percentage fall in arterial pressure (AP) at 5 mg/kg administered intraperitoneally at 3 h; assay type: functional, Artery; details: route intraperitoneal; summary of the method: as §2
Rattus norvegicus [34] = experiment: Percent fall in systolic blood pressure, directly measured on carotid (iv on the jugular vein) of spontaneously hypertensive rats at 1 mg/kg after 45 minutes; assay type: functional, Artery; summary of the method: as §5

Compound: CCOc1ccc2[nH]c3c(NN)nncc3c2c1.Cl
- Decrease in AP (Rattus norvegicus [1]): 5%
- Decrease in AP (Rattus norvegicus [2]): 59%
- Decrease in AP (Rattus norvegicus [3]): 12%
- Decrease in AP (Rattus norvegicus [4]): 32%
- Decrease in AP (Rattus norvegicus [5]): 15%
- Decrease in AP (Rattus norvegicus [6]): 10%
- Decrease in AP (Rattus norvegicus [7]): 51%
- Decrease in AP (Rattus norvegicus [8]): 16%
- Decrease in CR (Rattus norvegicus [9]): 10%
- Decrease in CR (Rattus norvegicus [10]): -5%
- Decrease in CR (Rattus norvegicus [11]): -10%
- Decrease in CR (Rattus norvegicus [12]): -11%
- Decrease in AP (Rattus norvegicus [13]): 29%
- Decrease in CR (Rattus norvegicus [14]): -7%
- inhibition at 10 µM (Homo sapiens [15]): 100%
- inhibition at 10 µM (Homo sapiens [16]): 100%
- Decrease in blood pressure (Rattus norvegicus [17]): 18%
- Decrease in blood pressure (Rattus norvegicus [18]): 20%
- Decrease in blood pressure (Rattus norvegicus [19]): 32%
- Decrease in blood pressure (Rattus norvegicus [20]): 16%
- Decrease in blood pressure (Rattus norvegicus [21]): 41%
- Decrease in blood pressure (Rattus norvegicus [22]): 32%
- Decrease in blood pressure (Rattus norvegicus [23]): 25%
- Decrease in CR (Rattus norvegicus [24]): 6%
- Decrease in CR (Rattus norvegicus [25]): -11%
- Decrease in CR (Rattus norvegicus [26]): -17%
- Decrease in CR (Rattus norvegicus [27]): -20%
- Decrease in CR (Rattus norvegicus [28]): 11%
- Decrease in AP (Rattus norvegicus [29]): 10%
- Decrease in AP (Rattus norvegicus [30]): 57%
- Decrease in AP (Rattus norvegicus [31]): 34%
- Decrease in AP (Rattus norvegicus [32]): 57%
- Decrease in AP (Rattus norvegicus [33]): 37%
- Decrease in blood pressure (Rattus norvegicus [34]): 36%
